Data as given in ChEMBL document CHEMBL1921722, “In vitro and in vivo evaluation of select kahalalide F analogs with antitumor and antifungal activities” (Bioorg Med Chem, 2011).
Values after ≈ are worked out from the molar mass of the structure shown.

How the values were obtained:
Hs-578T [1] = test: Cytotoxicity against human Hs578T cells assessed as cell growth at 800 nM by sulforhodamine B assay relative to control; type: functional; settings: read-out: Activity
MDA-MB-435 = test: Cytotoxicity against human MDA-MB-435 cells assessed as cell growth at 800 nM by sulforhodamine B assay relative to control; type: functional; settings: read-out: Activity
Candida albicans = test: Antimicrobial activity against Candida albicans ATCC 90028 by CLSI method; type: functional, organism-based
SF-295 = test: Cytotoxicity against human SF295 cells assessed as cell growth at 8 uM by sulforhodamine B assay relative to control; type: functional; settings: read-out: Activity
OVCAR-4 = test: Cytotoxicity against human OVCAR4 cells assessed as cell growth at 8 nM by sulforhodamine B assay relative to control; type: functional; settings: read-out: Activity
BT-549 = test: Cytotoxicity against human BT549 cells assessed as cell growth at 800 nM by sulforhodamine B assay relative to control; type: functional; settings: read-out: Activity
Procedure, shortened: (§1)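 Run at NCI in the DTP 60-cell-line human tumor panel by standard procedure. Compounds were first screened at a single concentration, then tested at five tenfold-spaced concentrations. GI50 is the concentration reducing treated-cell growth to half that of untreated controls; TGI is the concentration completely halting growth.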

SN12C [2] = test: Cytotoxicity against human SN12C cells assessed as cell growth at 80 uM by sulforhodamine B assay relative to control; type: functional; settings: read-out: Activity
U-251 = test: Cytotoxicity against human U251 cells assessed as cell growth at 8 nM by sulforhodamine B assay relative to control; type: functional; settings: read-out: Activity
HL-60(TB) = test: Cytotoxicity against human HL-60(TB) cells by sulforhodamine B assay; type: functional
Procedure, shortened: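 NCI Developmental Therapeutics Program 60-cell-line human tumor panel, standard procedure. Single-concentration prescreen first; active compounds then tested at five concentrations. GI50 is the concentration reducing growth of treated cells to half that of untreated controls.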

SNB-75 = test: Cytotoxicity against human SNB75 cells assessed as cell growth at 8 nM by sulforhodamine B assay relative to control; type: functional; settings: read-out: Activity
SW-620 [3] = test: Cytotoxicity against human SW620 cells assessed as cell growth at 80 nM by sulforhodamine B assay relative to control; type: functional; settings: read-out: Activity
UACC-62 = test: Cytotoxicity against human UACC62 cells by sulforhodamine B assay; type: functional
Procedure, shortened: (§2)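 NCI Developmental Therapeutics Program 60-cell-line human tumor panel screen, run at NCI. A single-concentration pre-screen was followed by a five-concentration dose-response in 10-fold steps. GI50 is the concentration that reduces growth of treated cells to half that of untreated control cells. TGI is the concentration that completely halts growth.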

HOP-92 = test: Cytotoxicity against human HOP92 cells assessed as cell growth at 8 uM by sulforhodamine B assay relative to control; type: functional; settings: read-out: Activity
NCI/ADR-RES = test: Cytotoxicity against human NCI/ADR-RES cells assessed as cell growth at 8 nM by sulforhodamine B assay relative to control; type: functional; settings: read-out: Activity
MDA-MB-231 = test: Cytotoxicity against human MDA-MB-231 cells assessed as cell growth at 80 nM by sulforhodamine B assay relative to control; type: functional; settings: read-out: Activity
RPMI-8226 = test: Cytotoxicity against human RPMI8226 cells by sulforhodamine B assay; type: functional; procedure, shortened: as §2
UACC-257 = test: Cytotoxicity against human UACC257 cells assessed as cell growth at 80 nM by sulforhodamine B assay relative to control; type: functional; settings: read-out: Activity
T47D = test: Cytotoxicity against human T47D cells assessed as cell growth at 800 nM by sulforhodamine B assay relative to control; type: functional; settings: read-out: Activity
UO-31 = test: Cytotoxicity against human UO31 cells assessed as cell growth at 8 uM by sulforhodamine B assay relative to control; type: functional; settings: read-out: Activity
SN12C [4] = test: Cytotoxicity against human SN12C cells assessed as cell growth at 8 nM by sulforhodamine B assay relative to control; type: functional; settings: read-out: Activity
SF-539 [5] = test: Cytotoxicity against human SF539 cells assessed as cell growth at 80 uM by sulforhodamine B assay relative to control; type: functional; settings: read-out: Activity
EKVX = test: Cytotoxicity against human EKVX cells by sulforhodamine B assay; type: functional
Procedure, shortened: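 Run by the NCI Developmental Therapeutics Program on its 60-line human tumour cell panel using the standard procedure. Compounds went through a single-concentration prescreen first, and those active by NCI criteria went on to a five-concentration growth-inhibition test. GI50 is the concentration that cuts growth of treated cells to half that of untreated control cells.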

SK-MEL-5 = test: Cytotoxicity against human SK-MEL-5 cells by sulforhodamine B assay; type: functional; procedure, shortened: as §2
SK-OV-3 = test: Cytotoxicity against human SKOV3 cells by sulforhodamine B assay; type: functional; procedure, shortened: as §2
HCT-15 = test: Cytotoxicity against human HCT15 cells assessed as cell growth at 8 uM by sulforhodamine B assay relative to control; type: functional; settings: read-out: Activity
HOP-62 = test: Cytotoxicity against human HOP62 cells assessed as cell growth at 80 uM by sulforhodamine B assay relative to control; type: functional; settings: read-out: Activity
NCI-H322M = test: Cytotoxicity against human NCI-H322M cells assessed as cell growth at 8 nM by sulforhodamine B assay relative to control; type: functional; settings: read-out: Activity
SK-MEL-2 = test: Cytotoxicity against human SK-MEL-2 cells assessed as cell growth at 80 nM by sulforhodamine B assay relative to control; type: functional; settings: read-out: Activity
TK-10 = test: Cytotoxicity against human TK10 cells assessed as cell growth at 8 nM by sulforhodamine B assay relative to control; type: functional; settings: read-out: Activity
SF-539 [6] = test: Cytotoxicity against human SF539 cells by sulforhodamine B assay; type: functional; procedure, shortened: as §2
HT-29 = test: Cytotoxicity against human HT-29 cells assessed as cell growth at 8 uM by sulforhodamine B assay relative to control; type: functional; settings: read-out: Activity
Hs-578T [7] = test: Cytotoxicity against human Hs578T cells assessed as cell growth at 80 nM by sulforhodamine B assay relative to control; type: functional; settings: read-out: Activity
COLO 205 = test: Cytotoxicity against human COLO205 cells by sulforhodamine B assay; type: functional; procedure, shortened: as §1
SW-620 [8] = test: Cytotoxicity against human SW620 cells assessed as cell growth at 8 nM by sulforhodamine B assay relative to control; type: functional; settings: read-out: Activity
LOX IMVI = test: Cytotoxicity against human LOXIMVI cells assessed as cell growth at 8 uM by sulforhodamine B assay relative to control; type: functional; settings: read-out: Activity
M14 = test: Cytotoxicity against human M14 cells assessed as cell growth at 8 nM by sulforhodamine B assay relative to control; type: functional; settings: read-out: Activity
NCI-H460 = test: Cytotoxicity against human NCI-H460 cells assessed as cell growth at 8 nM by sulforhodamine B assay relative to control; type: functional; settings: read-out: Activity

For `C/C=C1\NC(=O)[C@H](Cc2ccccc2)NC(=O)[C@@H](C(C)C)NC(=O)[C@@H]([C@@H](C)CC)NC(=O)[C@H](NC(=O)[C@H](NC(=O)[C@H](CCCNCc2ccc(F)c(C)c2)NC(=O)[C@H]2CCCN2C(=O)[C@H](NC(=O)[C@@H](NC(=O)[C@@H](NC(=O)[C@H](NC(=O)CCCC(C)C)C(C)C)[C@@H](C)O)C(C)C)C(C)C)[C@@H](C)CC)[C@@H](C)OC(=O)[C@H](C(C)C)NC1=O`, the growth at 0.8 µM (Hs-578T [1]) was -5%, the growth at 0.8 µM (MDA-MB-435) was 83% and the IC50 (Candida albicans) was 3640 nM. For the same compound, the MFC (Candida albicans) was 20 µM (≈ 32 µg/mL), the MIC (Candida albicans) was 10 µM (≈ 16 µg/mL) and the growth at 8 µM (SF-295) was -89%. It also gave a growth at 0.008 µM (OVCAR-4) of 100%, a growth at 0.8 µM (BT-549) of 87% and a growth at 80 µM (SN12C [2]) of -96%. The growth at 0.008 µM (U-251) was 96%, the GI50 (HL-60(TB)) was 1580 nM and the TGI (HL-60(TB); read-out: pTGI (converted)) was 3090 nM. For the same compound, the growth at 0.008 µM (SNB-75) was 112%, the growth at 0.08 µM (SW-620 [3]) was 97% and the GI50 (UACC-62) was 1260 nM. It also gave an LC50 (UACC-62) of 4170 nM, a TGI (UACC-62; read-out: pTGI (converted)) of 2290 nM and a growth at 8 µM (HOP-92) of -62%. The growth at 0.008 µM (NCI/ADR-RES) was 105%, the growth at 0.08 µM (MDA-MB-231) was 98% and the GI50 (RPMI-8226; read-out: GI50) was 885 nM. For the same compound, the TGI (RPMI-8226; read-out: TGI) was 2260 nM, the GI50 (RPMI-8226; read-out: pGI50 (converted)) was 891 nM and the TGI (RPMI-8226; read-out: pTGI (converted)) was 2240 nM. The growth at 0.08 µM (UACC-257) was 101%, the growth at 0.8 µM (T47D) was -50% and the growth at 8 µM (UO-31) was -78%. It also gave a growth at 0.008 µM (SN12C [4]) of 89%, a growth at 80 µM (SF-539 [5]) of -62% and a GI50 (EKVX) of 759 nM. It also gave a CC50 (EKVX; read-out: pLC50 (the source's name) (converted)) of 4370 nM, a TGI (EKVX; read-out: pTGI (converted)) of 1820 nM and a GI50 (SK-MEL-5) of 1150 nM. The LC50 (SK-MEL-5) was 3980 nM, the TGI (SK-MEL-5; read-out: pTGI (converted)) was 2140 nM and the LC50 (SK-OV-3) was 891 nM. For the same compound, the GI50 (SK-OV-3; read-out: GI50) was 173 nM, the TGI (SK-OV-3; read-out: TGI) was 370 nM and the GI50 (SK-OV-3; read-out: pGI50 (converted)) was 174 nM. It also gave a TGI (SK-OV-3; read-out: pTGI (converted)) of 372 nM, a growth at 8 µM (HCT-15) of -92% and a growth at 80 µM (HOP-62) of -85%. It also gave a growth at 0.008 µM (NCI-H322M) of 105%, a growth at 0.08 µM (SK-MEL-2) of 101% and a growth at 0.008 µM (TK-10) of 112%. It also gave a GI50 (SF-539 [6]) of 1290 nM, an LC50 (SF-539 [6]) of 4370 nM and a TGI (SF-539 [6]; read-out: pTGI (converted)) of 2400 nM. The growth at 8 µM (HT-29) was -62%, the growth at 0.08 µM (Hs-578T [7]) was 97% and the GI50 (COLO 205; read-out: GI50) was 135 nM. It also gave a GI50 (COLO 205; read-out: pGI50 (converted)) of 135 nM, a growth at 0.008 µM (SW-620 [8]) of 99% and a growth at 8 µM (LOX IMVI) of -85%. The growth at 0.008 µM (M14) was 105% and the growth at 0.008 µM (NCI-H460) was 104%.
